Experimental data as given in ChEMBL document CHEMBL1122104, “Ring contraction of oleandrose on the macrolide antibiotic oleandomycin with [(Methoxycarbonyl)sulfamoyl]triethylammonium hydroxide inner salt” (1982).

Assays:
[1] = tested on: Bacillus subtilis; assay: In vitro antibacterial activity against Bacillis subtilis (06A001), and minimum inhibitory concentration was determined; assay type: functional
In short: (§1)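 Broth dilution MIC determination, done per a previously described procedure. Each value is the mean of two determinations.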

[2] = tested on: Escherichia coli; assay: In vitro antibacterial activity against Escherichia coli (51A470), and minimum inhibitory concentration was determined; assay type: functional; in short: as §1
[3] = tested on: Neisseria sicca; assay: In vitro antibacterial activity against Neisseria sicca (66C000), and minimum inhibitory concentration was determined; assay type: functional; in short: as §1
[4] = tested on: Pasteurella multocida; assay: In vitro antibacterial activity against Pasteurella multocida (59A0001), and minimum inhibitory concentration was determined; assay type: functional; in short: as §1
[5] = tested on: Staphylococcus aureus; assay: In vitro for antibacterial activity against Staphylococcus aureus (01A111), and minimum inhibitory concentration was determined; assay type: functional; in short: as §1
[6] = tested on: Staphylococcus aureus; assay: In vitro for antibacterial activity against Staphylococcus aureus (01A400), and minimum inhibitory concentration was determined; assay type: functional; in short: as §1
[7] = tested on: Staphylococcus aureus; assay: In vitro antibacterial activity against Staphylococcus aureus (01A052), and minimum inhibitory concentration was determined; assay type: functional; in short: as §1
[8] = tested on: Staphylococcus aureus; assay: In vitro antibacterial activity against Staphylococcus aureus (01A005), and minimum inhibitory concentration was determined; assay type: functional; in short: as §1
[9] = tested on: Streptococcus pneumoniae; assay: In vitro antibacterial activity against Streptococcus pneumoniae (02J012), and minimum inhibitory concentration was determined; assay type: functional; in short: as §1
[10] = tested on: Streptococcus pyogenes; assay: In vitro antibacterial activity against Streptococcus pyogenes (02C203), and minimum inhibitory concentration was determined; assay type: functional; in short: as §1
[11] = tested on: Enterococcus faecalis; assay: In vitro antibacterial activity against Streptococcus faecalis (02A006), and minimum inhibitory concentration was determined; assay type: functional; in short: as §1
[12] = tested on: Escherichia coli; assay: In vitro antibacterial activity against Escherichia coli (51A125), and minimum inhibitory concentration was determined
[13] = tested on: Escherichia coli; assay: In vitro antibacterial activity against Escherichia coli (51A125), and minimum inhibitory concentration was determined; assay type: functional; in short: as §1
[14] = tested on: Neisseria sicca; assay: In vitro antibacterial activity against Neisseria sicca (66C000), and minimum inhibitory concentration was determined

Row | MIC [1] | MIC [2] | MIC [3] | MIC [4] | MIC [5] | MIC [6] | MIC [7] | MIC [8] | MIC [9] | MIC [10] | MIC [11] | MIC [12] | MIC [13] | MIC [14] | SMILES
1 | 0.78 | 6.25 | 1.56 | 6.25 | 0.78 | 1.56 | 0.39 | 0.39 | <0.01 | 0.1 | 1.56 | 400 | – | – | COC1CC(O[C@@H]2C(C)C(=O)O[C@H](C)[C@H](C)C(OC(C)=O)C(C)C(=O)[C@]3(CO3)C[C@H](C)[C@H](OC3OC(C)CC(N(C)C)[C@H]3O)[C@H]2C)OC(C)[C@@H]1O (some centres undefined)
2 | 1.56 | 50 | – | 50 | 0.78 | 25 | 6.25 | 3.12 | <0.01 | 0.39 | 12.5 | – | >800 | 6.25 | C=CC1O[C@@H](O[C@@H]2C(C)C(=O)O[C@H](C)[C@H](C)C(OC(C)=O)C(C)C(=O)[C@]3(CO3)C[C@H](C)[C@H](OC3OC(C)CC(N(C)C)[C@H]3O)[C@H]2C)C[C@@H]1OC (some centres undefined)
